In ChEMBL document CHEMBL1125301, “1-(2-Aminoethyl)-3-methyl-8,9-dihydropyrano[3,2-e]indole: a rotationally restricted phenolic analog of the neurotransmitter serotonin and agonist selective for serotonin (5-HT2-type) receptors” (J Med Chem, 1992):

Assays:
[1] = biological target: T1, 5-hydroxytryptamine receptor 1A (Rattus norvegicus, UniProt P19327); assay: Compound was evaluated for binding affinity towards 5-hydroxytryptamine 1A receptor in rat cortex using [3H]-8-OH-DPAT as radioligand
T1 sequence (P19327 whole entry): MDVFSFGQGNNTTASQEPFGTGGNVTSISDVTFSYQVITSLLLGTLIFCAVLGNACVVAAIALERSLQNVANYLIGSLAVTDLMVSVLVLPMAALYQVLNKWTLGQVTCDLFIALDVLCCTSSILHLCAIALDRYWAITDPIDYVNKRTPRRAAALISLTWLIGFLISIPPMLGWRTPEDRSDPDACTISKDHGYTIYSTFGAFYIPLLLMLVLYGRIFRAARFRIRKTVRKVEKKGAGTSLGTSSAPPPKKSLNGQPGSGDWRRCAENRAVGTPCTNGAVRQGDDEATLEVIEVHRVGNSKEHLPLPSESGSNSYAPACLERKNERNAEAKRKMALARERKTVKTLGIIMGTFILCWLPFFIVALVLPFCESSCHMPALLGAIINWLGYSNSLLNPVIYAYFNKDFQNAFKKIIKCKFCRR
How it was run: (§1)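 Competition binding against the named radioligand on the native tissue membranes shown, radioligand at roughly its K_D for the binding system; procedures otherwise follow earlier published methods.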

[2] = biological target: T2, Serotonin 2 (5-HT2) receptor (Rattus norvegicus, UniProt P30994+P08909+P14842); assay: Compound was evaluated for binding affinity towards 5-hydroxytryptamine 2 receptor in rat anterior cortex using [125I]DOI as radioligand; how it was run: as §1
[3] = biological target: T2, Serotonin 2 (5-HT2) receptor; assay: Compound was evaluated for binding affinity towards 5-hydroxytryptamine 2 receptor in rat anterior cortex using [3H]ketanserin as radioligand; how it was run: as §1

`CN(C)CCc1c[nH]c2cc3c(cc12)OCCC3` showed an IC50 [1] of 1200 nM, an IC50 [2] of 920 nM and an IC50 [3] of 5900 nM.
`Cn1cc(CCN)c2c3c(ccc21)OCCC3` gave an IC50 [2] of 14 nM and an IC50 [3] of 800 nM.
With `CN(C)CCc1cn(C)c2ccc3c(c12)CCCO3` the IC50 [1] was 5400 nM, the IC50 [2] was 81 nM and the IC50 [3] was 1000 nM.
`NCCc1c[nH]c2ccc3c(c12)CCCO3` was tested, and the IC50 [1] was 610 nM, the IC50 [2] was 14 nM and the IC50 [3] was 2200 nM.
`COc1ccc2[nH]cc(CCN(C)C)c2c1` [MEBUFOTENIN] gave an IC50 [1] of 11 nM.
